Laboratory results: ChEMBL document CHEMBL1154547, “Salicylanilide esters of N-protected amino acids as novel antimicrobial agents” (Bioorg Med Chem Lett, 2009)
Converted amounts (≈) assume the structure as drawn.

Key:
Aspergillus fumigatus [1] = experiment: Antifungal activity against Aspergillus fumigatus 231 after 48 hrs by broth microdilution method; format: functional
Outline: (§1)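 In vitro antifungal screening against eight strains. Compounds tested at concentrations in the range 62.5–1.95 µmol/L.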

Trichosporon beigelii [2] = experiment: Antifungal activity against Trichosporon beigelii 1188 after 48 hrs by broth microdilution method; format: functional; outline: as §1
Candida tropicalis [3] = experiment: Antifungal activity against Candida tropicalis ATCC 156 after 24 hrs by broth microdilution method; format: functional; details: ATCC 156, 24 h; outline: as §1
[4] = system: Mycobacterium tuberculosis; experiment: Antitubercular activity against Mycobacterium tuberculosis H37Rv at 6.25 ug/ml by microplate alamar blue assay; format: functional
Outline: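 Primary single-concentration screen at the TAACF against M. tuberculosis H37Rv (ATCC 27294) in BACTEC 12B medium, read by Microplate Alamar Blue Assay. Each compound was tested at 6.25 per mL, or at the molar equivalent of the highest-molecular-weight compound in its congener series.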

Nakaseomyces glabratus [5] = experiment: Antifungal activity against Candida glabrata 20/I after 48 hrs by broth microdilution method; format: functional; outline: as §1
Candida tropicalis [6] = experiment: Antifungal activity against Candida tropicalis ATCC 156 after 48 hrs by broth microdilution method; format: functional; details: ATCC 156, 48 h; outline: as §1
[7] = system: Trichophyton mentagrophytes; experiment: Antifungal activity against Trichophyton mentagrophytes 445 after 24 hrs by broth microdilution method; format: functional; outline: as §1
Pichia kudriavzevii [8] = experiment: Antifungal activity against Candida krusei E28 after 48 hrs by broth microdilution method; format: functional; outline: as §1
[9] = system: Trichophyton mentagrophytes; experiment: Antifungal activity against Trichophyton mentagrophytes 445 after 48 hrs by broth microdilution method; format: functional; outline: as §1
[10] = Lipophilicity, log K of the compound; format: physicochemical
Outline: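 Mobile phase used methanol as organic modifier. The capacity factor k was measured and log k calculated from it. Chiral compounds were measured several times.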

Lichtheimia corymbifera [11] = experiment: Antifungal activity against Absidia corymbifera 272 after 48 hrs by broth microdilution method; format: functional; outline: as §1
[12] = system: Mycobacterium tuberculosis; experiment: Antitubercular activity against Mycobacterium tuberculosis H37Rv by microplate alamar blue assay; format: functional
Lichtheimia corymbifera [13] = experiment: Antifungal activity against Absidia corymbifera 272 after 24 hrs by broth microdilution method; format: functional; outline: as §1
Nakaseomyces glabratus [14] = experiment: Antifungal activity against Candida glabrata 20/I after 24 hrs by broth microdilution method; format: functional; outline: as §1
Candida albicans [15] = experiment: Antifungal activity against Candida albicans ATCC 44859 after 48 hrs by broth microdilution method; format: functional; details: ATCC 44859, 48 h; outline: as §1
Aspergillus fumigatus [16] = experiment: Antifungal activity against Aspergillus fumigatus 231 after 24 hrs by broth microdilution method; format: functional; outline: as §1
Candida albicans [17] = experiment: Antifungal activity against Candida albicans ATCC 44859 after 24 hrs by broth microdilution method; format: functional; details: ATCC 44859, 24 h; outline: as §1
Pichia kudriavzevii [18] = experiment: Antifungal activity against Candida krusei E28 after 24 hrs by broth microdilution method; format: functional; outline: as §1
Trichosporon beigelii [19] = experiment: Antifungal activity against Trichosporon beigelii 1188 after 24 hrs by broth microdilution method; format: functional; outline: as §1

## CC(C)[C@@H](NC(=O)OCc1ccccc1)C(=O)Oc1ccc(Cl)cc1C(=O)Nc1ccc(Cl)cc1
Aspergillus fumigatus [1]
  IC80: > 62.5 mg/L
Trichosporon beigelii [2]
  IC80: > 62.5 mg/L
Candida tropicalis [3]
  IC80: > 62.5 mg/L
[4]
  inhibition at 6.25 µg/mL: 77%
Nakaseomyces glabratus [5]
  IC80: > 62.5 mg/L
Candida tropicalis [6]
  IC80: > 62.5 mg/L
[7]
  IC80: 15.6 mg/L (≈ 30.3 µM)
Pichia kudriavzevii [8]
  IC80: 31.2 mg/L (≈ 60.6 µM)
[9]
  IC80: 15.6 mg/L (≈ 30.3 µM)
[10]
  log K: 0.9417
Lichtheimia corymbifera [11]
  IC80: > 62.5 mg/L
[12]
  MIC: > 6.25 mg/L
Lichtheimia corymbifera [13]
  IC80: > 62.5 mg/L
Nakaseomyces glabratus [14]
  IC80: > 62.5 mg/L
Candida albicans [15]
  IC80: > 62.5 mg/L
Aspergillus fumigatus [16]
  IC80: > 62.5 mg/L
Candida albicans [17]
  IC80: > 62.5 mg/L
Pichia kudriavzevii [18]
  IC80: 31.2 mg/L (≈ 60.6 µM)
Trichosporon beigelii [19]
  IC80: > 62.5 mg/L

## C[C@H](NC(=O)OCc1ccccc1)C(=O)Oc1ccc(Cl)cc1C(=O)Nc1cccc(Cl)c1
Aspergillus fumigatus [1]
  IC80: > 62.5 mg/L
Trichosporon beigelii [2]
  IC80: > 62.5 mg/L
Candida tropicalis [3]
  IC80: > 62.5 mg/L
[4]
  inhibition at 6.25 µg/mL: 97%
Nakaseomyces glabratus [5]
  IC80: > 62.5 mg/L
Candida tropicalis [6]
  IC80: > 62.5 mg/L
[7]
  IC80: 7.81 mg/L (≈ 16 µM)
Pichia kudriavzevii [8]
  IC80: 31.2 mg/L (≈ 64.1 µM)
[9]
  IC80: 7.81 mg/L (≈ 16 µM)
[10]
  log K: 0.6995
Lichtheimia corymbifera [11]
  IC80: 15.6 mg/L (≈ 32.1 µM)
[12]
  MIC: 3.13 mg/L (≈ 6.42 µM)
Lichtheimia corymbifera [13]
  IC80: 15.6 mg/L (≈ 32.1 µM)
Nakaseomyces glabratus [14]
  IC80: 31.2 mg/L (≈ 64.1 µM)
Candida albicans [15]
  IC80: > 62.5 mg/L
Aspergillus fumigatus [16]
  IC80: 62.5 mg/L (≈ 128 µM)
Candida albicans [17]
  IC80: 31.2 mg/L (≈ 64.1 µM)
Pichia kudriavzevii [18]
  IC80: 31.2 mg/L (≈ 64.1 µM)
Trichosporon beigelii [19]
  IC80: > 62.5 mg/L

## O=C(CNC(=O)OCc1ccccc1)Oc1ccc(Cl)cc1C(=O)Nc1ccc(Cl)cc1
Aspergillus fumigatus [1]
  IC80: > 62.5 mg/L
Trichosporon beigelii [2]
  IC80: > 62.5 mg/L
Candida tropicalis [3]
  IC80: 31.2 mg/L (≈ 66 µM)
[4]
  inhibition at 6.25 µg/mL: 16%
Nakaseomyces glabratus [5]
  IC80: 62.5 mg/L (≈ 132 µM)
Candida tropicalis [6]
  IC80: 31.2 mg/L (≈ 66 µM)
[7]
  IC80: 15.6 mg/L (≈ 33 µM)
Pichia kudriavzevii [8]
  IC80: 31.2 mg/L (≈ 66 µM)
[9]
  IC80: 15.6 mg/L (≈ 33 µM)
[10]
  log K: 0.6367
Lichtheimia corymbifera [11]
  IC80: 62.5 mg/L (≈ 132 µM)
[12]
  MIC: > 6.25 mg/L
Lichtheimia corymbifera [13]
  IC80: 31.2 mg/L (≈ 66 µM)
Nakaseomyces glabratus [14]
  IC80: 62.5 mg/L (≈ 132 µM)
Candida albicans [15]
  IC80: 62.5 mg/L (≈ 132 µM)
Aspergillus fumigatus [16]
  IC80: > 62.5 mg/L
Candida albicans [17]
  IC80: 62.5 mg/L (≈ 132 µM)
Pichia kudriavzevii [18]
  IC80: 31.2 mg/L (≈ 66 µM)
Trichosporon beigelii [19]
  IC80: 62.5 mg/L (≈ 132 µM)

## CC(C)[C@H](NC(=O)OCc1ccccc1)C(=O)Oc1ccc(Cl)cc1C(=O)Nc1ccc(Cl)cc1
Aspergillus fumigatus [1]
  IC80: > 62.5 mg/L
Trichosporon beigelii [2]
  IC80: 31.2 mg/L (≈ 60.6 µM)
Candida tropicalis [3]
  IC80: > 62.5 mg/L
[4]
  inhibition at 6.25 µg/mL: 38%
Nakaseomyces glabratus [5]
  IC80: > 62.5 mg/L
Candida tropicalis [6]
  IC80: > 62.5 mg/L
[7]
  IC80: 15.6 mg/L (≈ 30.3 µM)
Pichia kudriavzevii [8]
  IC80: 15.6 mg/L (≈ 30.3 µM)
[9]
  IC80: 15.6 mg/L (≈ 30.3 µM)
[10]
  log K: 0.9421
Lichtheimia corymbifera [11]
  IC80: > 62.5 mg/L
[12]
  MIC: > 6.25 mg/L
Lichtheimia corymbifera [13]
  IC80: > 62.5 mg/L
Nakaseomyces glabratus [14]
  IC80: > 62.5 mg/L
Candida albicans [15]
  IC80: > 62.5 mg/L
Aspergillus fumigatus [16]
  IC80: > 62.5 mg/L
Candida albicans [17]
  IC80: > 62.5 mg/L
Pichia kudriavzevii [18]
  IC80: 31.2 mg/L (≈ 60.6 µM)
Trichosporon beigelii [19]
  IC80: > 62.5 mg/L

## OC(Cn1cncn1)(Cn1cncn1)c1ccc(F)cc1F [FLUCONAZOLE]
Aspergillus fumigatus [1]
  IC80: > 125 mg/L
Trichosporon beigelii [2]
  IC80: 0.48 mg/L (≈ 1.57 µM)
Candida tropicalis [3]
  IC80: 0.12 mg/L (≈ 0.392 µM)
Nakaseomyces glabratus [5]
  IC80: 3.91 mg/L (≈ 12.8 µM)
Candida tropicalis [6]
  IC80: > 125 mg/L
[7]
  IC80: 1.95 mg/L (≈ 6.37 µM)
Pichia kudriavzevii [8]
  IC80: 15.6 mg/L (≈ 51 µM)
[9]
  IC80: 3.91 mg/L (≈ 12.8 µM)
Lichtheimia corymbifera [11]
  IC80: > 125 mg/L
Lichtheimia corymbifera [13]
  IC80: > 125 mg/L
Nakaseomyces glabratus [14]
  IC80: 0.98 mg/L (≈ 3.2 µM)
Candida albicans [15]
  IC80: 0.12 mg/L (≈ 0.392 µM)
Aspergillus fumigatus [16]
  IC80: > 125 mg/L
Candida albicans [17]
  IC80: 0.06 mg/L (≈ 0.196 µM)
Pichia kudriavzevii [18]
  IC80: 3.91 mg/L (≈ 12.8 µM)
Trichosporon beigelii [19]
  IC80: 0.24 mg/L (≈ 0.784 µM)

## NNC(=O)c1ccncc1 [ISONIAZID]
[12]
  MIC: 0.025 mg/L (≈ 0.182 µM)
